{"source": "ChEMBL document CHEMBL5500397", "about": "“Discovery of CDC42 Inhibitors with a Favorable Pharmacokinetic Profile and Anticancer In Vivo Efficacy” (J Med Chem, 2024)", "key": {"[1]": {"assay": "Metabolic stability in mouse plasma assessed as half life at 2 uM measured after 0 to 120 mins by LC-MS/MS analysis", "format": "ADME, cell-free", "settings": "time 0-120 min; for t1/2: 2 µM"}, "[2]": {"assay": "Metabolic stability in mouse liver microsomes assessed as half life at […] preincubated for 15 mins followed by NADPH cofactor addition and measured after 1 hr by LC-MS/MS analysis", "format": "ADME, Microsome", "settings": "dose 4.6 µM, time 75 min"}, "[3]": {"assay": "Cmax in male CD-1 mouse at 3 mg/kg, iv measured upto 240 mins by LC/MS/MS analysis", "format": "ADME, organism-based", "settings": "in vivo, 4 h"}, "[4]": {"assay": "Tmax in male CD-1 mouse at 3 mg/kg, iv measured upto 240 mins by LC/MS/MS analysis", "format": "ADME, organism-based", "settings": "in vivo, 4 h", "method_in_brief": "(§1)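 Mouse PK after single intravenous injection of 3 mg/kg; n = 3 animals per time point; plasma concentration–time profile used for observed and calculated PK parameters.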"}, "[5]": {"assay": "Half life in male CD-1 mouse at 3 mg/kg, iv measured upto 240 mins by LC/MS/MS analysis", "format": "ADME, organism-based", "settings": "in vivo, 4 h", "method_in_brief": "as §1"}, "[6]": {"assay": "Cmax in male CD-1 mouse at 10 mg/kg, po measured upto 480 mins by LC-MS/MS analysis", "format": "ADME, organism-based", "settings": "in vivo, 8 h", "method_in_brief": "(§2)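 Mouse PK after single oral dose of 10 mg/kg; n = 3 animals per time point; plasma concentration–time profile used for observed and calculated PK parameters.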"}, "[7]": {"assay": "Half life in male CD-1 mouse at 10 mg/kg, po measured upto 480 mins by LC-MS/MS analysis", "format": "ADME, organism-based", "settings": "in vivo, 8 h", "method_in_brief": "as §2"}, "[8]": {"assay": "Oral bioavailability in male CD-1 mouse at 10 mg/kg measured upto 480 mins by LC-MS/MS analysis", "format": "ADME, organism-based", "settings": "in vivo, 8 h", "method_in_brief": "as §2"}, "[9]": {"assay": "Drug concentration in male CD-1 mouse plasma at 3 mg/kg, iv measured after 4 hrs by LC-MS/MS analysis", "format": "ADME, organism-based", "method_in_brief": "as §1"}, "[10]": {"assay": "Drug concentration in male CD-1 mouse plasma at 10 mg/kg, po measured after 8 hrs by LC-MS/MS analysis", "format": "ADME, organism-based", "method_in_brief": "as §2"}, "[11]": {"assay": "Drug concentration in male CD-1 mouse plasma at 10 mg/kg, po measured after 4 hrs by LC-MS/MS analysis", "format": "ADME, organism-based", "method_in_brief": "as §2"}}, "data": [{"smiles": "Cn1ccc2ccc(Nc3cc(-c4ccccc4)nc(C4CCNCC4)n3)cc21", "values": [{"measurement": "t1/2", "setting": "[1]", "result": "> 2", "unit": "h"}]}, {"smiles": "FC(F)(F)Oc1cccc(Nc2nc(-c3ccccc3)cc(C3CCNCC3)n2)c1", "values": [{"measurement": "t1/2", "setting": "[1]", "result": "> 2", "unit": "h"}]}, {"smiles": "CN(C)c1cccc(Nc2nc(-c3ccccc3)cc(C3CCNCC3)n2)c1", "values": [{"measurement": "t1/2", "setting": "[1]", "result": 1, "unit": "h"}]}, {"smiles": "FC(F)(F)c1cccc(Nc2nc(-c3cccc4cnccc34)nc(C3CCNCC3)n2)c1", "values": [{"measurement": "half-life at 2 µM", "setting": "[1]", "result": "> 2", "unit": "h"}, {"measurement": "half-life at […]", "setting": "[2]", "result": "> 1", "unit": "h"}]}, {"smiles": "FC(F)(F)c1cccc(Nc2nc(-c3ccc[nH]3)nc(C3CCNCC3)n2)c1", "values": [{"measurement": "t1/2", "setting": "[1]", "result": "> 2", "unit": "h"}]}, {"smiles": "CN(C)c1cccc(Nc2cc(-c3ccccc3)nc(C3=CCNCC3)n2)c1", "values": [{"measurement": "t1/2", "setting": "[1]", "result": "> 2", "unit": "h"}]}, {"smiles": "COc1ccc(Nc2nc(-c3ccccc3)cc(C3CCNCC3)n2)cc1OC", "values": [{"measurement": "half-life at 2 µM", "setting": "[1]", "result": "> 2", "unit": "h"}, {"measurement": "Cmax", "setting": "[3]", "result": 320, "unit": "ng/mL"}, {"measurement": "Tmax", "setting": "[4]", "result": 5, "unit": "min"}, {"measurement": "t1/2", "setting": "[5]", "result": 4.28, "unit": "h"}, {"measurement": "Cmax", "setting": "[6]", "result": 140, "unit": "ng/mL"}, {"measurement": "t1/2", "setting": "[7]", "result": 2.8, "unit": "h"}, {"measurement": "F", "setting": "[8]", "result": 22, "unit": "%"}, {"measurement": "concentration at 4 h", "setting": "[9]", "result": 74, "unit": "ng/mL"}, {"measurement": "concentration at 8 h", "setting": "[10]", "result": 7, "unit": "ng/mL"}]}, {"smiles": "FC(F)(F)c1cccc(Nc2nc(-c3coc4ccccc34)nc(C3CCNCC3)n2)c1", "values": [{"measurement": "half-life at 2 µM", "setting": "[1]", "result": "> 2", "unit": "h"}, {"measurement": "half-life at […]", "setting": "[2]", "result": "> 1", "unit": "h"}]}, {"smiles": "FC(F)(F)c1cccc(Nc2nc(-c3ccc4[nH]ncc4c3)nc(C3CCNCC3)n2)c1", "values": [{"measurement": "half-life at 2 µM", "setting": "[1]", "result": "> 2", "unit": "h"}, {"measurement": "half-life at […]", "setting": "[2]", "result": "> 1", "unit": "h"}]}, {"smiles": "FC(F)Oc1cc(Nc2nc(-c3ccccc3)cc(C3CCNCC3)n2)ccn1", "values": [{"measurement": "t1/2", "setting": "[1]", "result": "> 2", "unit": "h"}]}, {"smiles": "COC(=O)c1cc(Nc2nc(-c3ccccc3)cc(C3CCNCC3)n2)ccc1OC", "values": [{"measurement": "t1/2", "setting": "[1]", "result": 1.48, "unit": "h"}]}, {"smiles": "COc1cc(Nc2nc(-c3ccccc3)cc(C3CCNCC3)n2)ccn1", "values": [{"measurement": "t1/2", "setting": "[1]", "result": "> 2", "unit": "h"}]}, {"smiles": "COc1ccc(Nc2nc(-c3ccccc3)cc(C3CCNCC3)n2)cn1", "values": [{"measurement": "t1/2", "setting": "[1]", "result": "> 2", "unit": "h"}]}, {"smiles": "c1ccc(-c2cc(Nc3ccc4cc[nH]c4c3)nc(C3CCNCC3)n2)cc1", "values": [{"measurement": "t1/2", "setting": "[1]", "result": "> 2", "unit": "h"}]}, {"smiles": "Cn1ccc2cc(-c3nc(Nc4cccc(C(F)(F)F)c4)nc(C4CCNCC4)n3)ccc21", "values": [{"measurement": "half-life at 2 µM", "setting": "[1]", "result": "> 2", "unit": "h"}, {"measurement": "half-life at […]", "setting": "[2]", "result": "> 1", "unit": "h"}]}, {"smiles": "FC(F)(F)c1cccc(Nc2nc(-c3ccccc3)cc(C3CCNCC3)n2)c1", "values": [{"measurement": "t1/2", "setting": "[1]", "result": "> 2", "unit": "h"}]}, {"smiles": "FC(F)(F)c1cc(Nc2nc(-c3ccccc3)cc(C3CCNCC3)n2)ccn1", "values": [{"measurement": "t1/2", "setting": "[1]", "result": "> 2", "unit": "h"}, {"measurement": "Cmax", "setting": "[3]", "result": 643, "unit": "ng/mL"}, {"measurement": "Tmax", "setting": "[4]", "result": 5, "unit": "min"}, {"measurement": "t1/2", "setting": "[5]", "result": 1.92, "unit": "h"}, {"measurement": "Cmax", "setting": "[6]", "result": 99, "unit": "ng/mL"}, {"measurement": "t1/2", "setting": "[7]", "result": 1.52, "unit": "h"}, {"measurement": "F", "setting": "[8]", "result": 8, "unit": "%"}, {"measurement": "concentration at 4 h", "setting": "[9]", "result": 84, "unit": "ng/mL"}, {"measurement": "concentration at 4 h", "setting": "[11]", "result": 40, "unit": "ng/mL"}]}, {"smiles": "FC(F)(F)c1cccc(Nc2nc(C3=CCNCC3)nc(-c3ccsc3)n2)c1", "values": [{"measurement": "t1/2", "setting": "[1]", "result": "> 2", "unit": "h"}]}]}
